According to ChEMBL document CHEMBL4196009, “Novel vitexin-inspired scaffold against leukemia” (Eur J Med Chem, 2018):
pEC50: −log10 of the molar value. Values belong to the molecule of their own block, whether it stands above or below them. Calls of active or inactive are those of the source. The calls are words filed in the database; no cut-off is given here.

Experiments:
[1] = test system: BJ; assay: Antiproliferative activity against human BJ cells after 72 hrs by CelTiter-Glo assay; format: cell-based
[2] = species on record: Homo sapiens; assay: Inhibition of RNA polymerase 2 C-terminal domain phosphorylation at Ser2 residue in human KOPN8 cells at 0.5 uM after 3 hrs by Western blot analysis relative to control; format: cell-based
How it was run: (§1)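 KOPN-8 cells were exposed to compound for 3 h and 24 h, with or without N-acetylcysteine added to a parallel set as antioxidant. Lysates were analysed by Western blot for cleaved PARP, Mcl-1, Ser-2-phosphorylated RNAPII CTD, cMyc, total Rb and pRb. Signals were compared against controls for dose-dependent change.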

[3] = test system: KOPN-8; assay: Antiproliferative activity against human KOPN8 cells after 72 hrs by CelTiter-Glo assay; format: functional, cell-based; conditions: KOPN-8, 72 h
[4] = test system: KOPN-8; assay: Induction of apoptosis in human KOPN8 cells assessed as late apoptotic cells at 5 uM after 24 hrs by Annexin V-FITC/propidium iodide staining-based flow cytometry (reference value: 9.5%); format: functional
How it was run: (§2)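 KOPN-8 cells were treated for 24 h, with a DMSO vehicle control and a staurosporine positive control. Cells were stained with FITC-Annexin V and propidium iodide and analysed by flow cytometry. Quadrant gating separated viable, early apoptotic, late apoptotic (Q2) and necrotic populations.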

[5] = test system: HepG2; assay: Antiproliferative activity against human HepG2 cells after 72 hrs by CelTiter-Glo assay; format: functional, cell-based; conditions: HepG2, 72 h
[6] = test system: SUP-B15; assay: Antiproliferative activity against human SUP-B15 cells after 72 hrs by CelTiter-Glo assay; format: functional, cell-based; conditions: SUP-B15, 72 h
[7] = test system: KOPN-8; assay: Induction of apoptosis in human KOPN8 cells assessed as upregulation of cleaved PARP level at 0.5 uM pre-treated with NAC for 1 hr and measured after 24 hrs by Western blot analysis; format: functional, cell-based; how it was run: as §1
[8] = test system: KOPN-8; assay: Induction of apoptosis in human KOPN8 cells assessed as upregulation of cleaved PARP level at 0.5 uM after 24 hrs by Western blot analysis; format: functional, cell-based; how it was run: as §1
[9] = test system: KOPN-8; assay: Induction of apoptosis in human KOPN8 cells assessed as upregulation of cleaved PARP level at 0.5 uM after 3 hrs by Western blot analysis; format: functional, cell-based; how it was run: as §1
[10] = biological target: T1, Retinoblastoma-associated protein (Homo sapiens) (UniProt P06400); assay: Inhibition of Rb phosphorylation in human KOPN8 cells assessed as ratio of phosphorylated Rb to total Rb levels at 0.5 uM after 3 hrs by Western blot analysis relative to control; format: cell-based
T1 sequence (whole entry): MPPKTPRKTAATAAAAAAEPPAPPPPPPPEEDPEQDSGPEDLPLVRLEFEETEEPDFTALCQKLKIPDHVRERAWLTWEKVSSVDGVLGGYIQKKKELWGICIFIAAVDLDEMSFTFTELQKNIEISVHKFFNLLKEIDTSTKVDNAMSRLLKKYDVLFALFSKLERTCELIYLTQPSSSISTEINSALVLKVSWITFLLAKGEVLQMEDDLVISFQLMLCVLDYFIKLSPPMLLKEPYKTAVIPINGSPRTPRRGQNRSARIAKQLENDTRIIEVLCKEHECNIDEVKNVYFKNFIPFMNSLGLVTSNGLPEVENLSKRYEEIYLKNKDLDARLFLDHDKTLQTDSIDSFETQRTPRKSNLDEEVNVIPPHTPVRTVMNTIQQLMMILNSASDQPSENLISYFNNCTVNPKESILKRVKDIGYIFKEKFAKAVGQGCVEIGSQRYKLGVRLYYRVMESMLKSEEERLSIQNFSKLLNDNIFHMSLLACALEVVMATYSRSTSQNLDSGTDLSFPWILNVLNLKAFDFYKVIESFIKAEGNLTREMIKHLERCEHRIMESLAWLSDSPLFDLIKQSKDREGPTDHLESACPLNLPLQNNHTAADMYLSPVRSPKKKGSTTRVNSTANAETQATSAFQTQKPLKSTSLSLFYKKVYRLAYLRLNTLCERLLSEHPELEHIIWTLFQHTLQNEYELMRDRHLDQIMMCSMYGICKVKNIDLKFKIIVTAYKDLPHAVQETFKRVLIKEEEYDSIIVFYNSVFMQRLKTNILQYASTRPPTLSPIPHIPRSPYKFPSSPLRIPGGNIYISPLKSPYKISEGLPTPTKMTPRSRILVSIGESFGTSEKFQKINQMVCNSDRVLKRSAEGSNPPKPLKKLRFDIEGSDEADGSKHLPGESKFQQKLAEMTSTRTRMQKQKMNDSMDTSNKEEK
How it was run: (§3)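 KOPN-8 pre-B ALL cells were treated for 3 h and 24 h, with or without N-acetyl cysteine added to a parallel set of cells as an antioxidant/ROS quencher. Lysates were analysed by Western blot for phosphorylated Rb and total Rb. The same blots also probed PARP cleavage, Mcl-1, Ser-2-phosphorylated RNAPII CTD and cMyc.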

[11] = test system: UoC-B1; assay: Antiproliferative activity against human UOCB1 cells after 72 hrs by CelTiter-Glo assay; format: functional, cell-based; conditions: UoC-B1, 72 h
[12] = test system: SUP-B15; assay: Induction of apoptosis in human SUP-B15 cells assessed as late apoptotic cells at 5 uM after 24 hrs by Annexin V-FITC/propidium iodide staining-based flow cytometry (reference value: 2.2%); format: functional
[13] = test system: SEM cells; assay: Antiproliferative activity against human SEM cells after 72 hrs by CelTiter-Glo assay; format: functional, cell-based
[14] = test system: KOPN-8; assay: Induction of apoptosis in human KOPN8 cells assessed as necrotic cells at 5 uM after 24 hrs by Annexin V-FITC/propidium iodide staining-based flow cytometry (reference value: 0.2%); format: functional; how it was run: as §2
[15] = test system: THLE-2; assay: Antiproliferative activity against human THLE2 cells after 72 hrs by CelTiter-Glo assay; format: cell-based; conditions: THLE-2, 72 h
[16] = test system: MCF7; assay: Induction of oxidative stress in human MCF7 cells transfected with mRuby-Mito-7 with fugene assessed as increase in intracellular total ROS levels at 50 uM treated 30 mins post NAC addition measured after 1 hr by fluorimetric analysis; format: functional, cell-based
How it was run: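 MCF-7 cells carried an mRuby-Cox8A mitochondrial label. They were exposed to 50 of compound, alone or together with 50 of N-acetylcysteine, for 1 h. Cells were then stained with CellROX green (ex/em 485/520 nm) plus Hoechst 33342 nuclear stain. Total and mitochondrial ROS fluorescence was imaged in live cells and quantified relative to control.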

[17] = biological target: T1, Retinoblastoma-associated protein (Homo sapiens); assay: Inhibition of Rb phosphorylation in human KOPN8 cells assessed as ratio of phosphorylated Rb to total Rb levels at 10 uM pre-treated with NAC for 1 hr and measured after 3 hrs by Western blot analysis relative to control; format: cell-based; how it was run: as §3
[18] = species on record: Homo sapiens; assay: Inhibition of RNA polymerase 2 C-terminal domain phosphorylation at Ser2 residue in human KOPN8 cells at 100 uM pre-treated with NAC for 1 hr and measured after 24 hrs by Western blot analysis relative to control; format: cell-based; how it was run: as §1
[19] = biological target: T1, Retinoblastoma-associated protein (Homo sapiens); assay: Inhibition of Rb phosphorylation in human KOPN8 cells after 24 hrs by Western blot analysis; format: cell-based; how it was run: as §1
[20] = species on record: Homo sapiens; assay: Inhibition of RNA polymerase 2 C-terminal domain phosphorylation at Ser2 residue in human KOPN8 cells at 30 uM pre-treated with NAC for 1 hr and measured after 24 hrs by Western blot analysis relative to control; format: cell-based; how it was run: as §1

- pEC50 [5]: 6.54
- fold change (FC) [10]: 1
Compound: CN(C)C(=O)c1cc2cnc(Nc3ccc(N4CCNCC4)cn3)nc2n1C1CCCC1 [RIBOCICLIB]
- pEC50 [1]: < 4.18
- fold change (FC) [2]: 0.8
- pEC50 [3]: 6.30
- Activity [4]: 67.4%
- pEC50 [6]: < 4.18
- Activity [7]: Active
- Activity [8]: inactive
- Activity [9]: Active
- pEC50 [11]: < 4.18
- Activity [12]: 22.5%
- pEC50 [13]: 6.34
- Activity [14]: 0.3%

- pEC50 [5]: < 4.76
- fold change (FC) [17]: 1
- inhibition [19]: Dose-dependent effect
Compound: COc1ccc(-c2c(I)c(=O)c3c(OC)cc(OC)cc3n2S(=O)(=O)c2ccc(OC)cc2)cc1
- pEC50 [1]: < 4.46
- pEC50 [3]: 5.07
- pEC50 [15]: 4.24
- pEC50 [6]: 4.91
- Activity [16]: inactive
- pEC50 [11]: 5.59
- fold change (FC) [18]: 0.1
- pEC50 [13]: 5.26
- fold change (FC) [20]: 0.7
